A selection: hits, their analogues and other compounds. The true share with any hit is near 0.77%.
hIAP block: human IAP inhibition. P09923. purified IAP, CDP-Star luminescence, 30 min. inhibition, % at 10 µM. 330,000 compounds, 0.12% hits. AID 2544;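 active = inhibition reaching a set limit with compound at 10 µM in the primary screen, cut at about 35% in these data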;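 note: plate controls were DMSO wells with enzyme for no effect and no-enzyme buffer wells for full effect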
Target sequence (P09923 whole entry, looked up): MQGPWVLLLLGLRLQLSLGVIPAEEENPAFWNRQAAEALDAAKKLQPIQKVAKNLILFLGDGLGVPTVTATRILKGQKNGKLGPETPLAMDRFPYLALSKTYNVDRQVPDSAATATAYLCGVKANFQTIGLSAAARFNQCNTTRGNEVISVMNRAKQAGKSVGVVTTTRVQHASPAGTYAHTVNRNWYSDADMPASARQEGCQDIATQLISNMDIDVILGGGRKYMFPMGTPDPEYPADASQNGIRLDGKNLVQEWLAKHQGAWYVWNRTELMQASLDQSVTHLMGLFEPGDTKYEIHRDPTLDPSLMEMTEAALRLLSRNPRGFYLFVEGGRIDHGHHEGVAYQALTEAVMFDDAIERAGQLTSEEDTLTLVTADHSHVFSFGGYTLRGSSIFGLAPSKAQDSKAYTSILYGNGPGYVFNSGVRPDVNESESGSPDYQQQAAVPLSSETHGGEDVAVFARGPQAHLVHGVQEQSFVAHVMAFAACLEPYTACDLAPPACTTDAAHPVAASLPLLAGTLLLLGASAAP
hIAP act: human IAP activation; P09923; purified human IAP, CDP-Star luminescence, 30 min; stronger effect = higher value; 1 = vehicle-only enzyme, 0 = enzyme-free background; activation factor at 10 µM; 330,000 compounds, 0.16% hits; AID 2524;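 active = activation factor of the enzyme at least 2-fold when tested at 20 µM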
mIAP block: mouse IAP inhibition; inhibition, % at 10 µM; purified mouse IAP, CDP-Star luminescence, 30 min; AID 2806; 330,000 compounds, 0.2% hits;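 active = inhibition of at least 40% at 10 µM in the primary screen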;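 note: plate controls were DMSO with enzyme for no effect and no enzyme wells for full effect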
bIAP inhibitor: intestinal alkaline phosphatase (bovine) inhibition | purified bovine IAP, CDP-star luminescence, 30 min | inhibition, % at 20 µM | 190,000 tested, under 10 active | AID 1019;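 active = over 50% inhibition of intestinal alkaline phosphatase at 20 µM in the single-dose screen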
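System: Purified bovine intestinal alkaline phosphatase (IAP) enzyme | Input: IAP diluted 1/65,000,000 in the well | Also added: CDP-star chemiluminescent phosphatase substrate, 30 µM final | Dosing: 20 µM single dose | Times: Enzyme reaction for 30 min at room temperature | Detection: Luminescence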
bIAP act: intestinal alkaline phosphatase (bovine) activation; purified bovine IAP, CDP-star luminescence, 30 min; stronger effect = higher value; fold of DMSO-control signal, blank-subtracted; activation factor at 20 µM; 200,000 compounds, 0.17% hits;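 active = activation factor of 2 or more at 20 µM, a signal rise over negative controls twice the positive control's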
mIAP act: increases mouse intestinal alkaline phosphatase activity; muIAP, CDP-Star luminescence, 30 min; stronger effect = higher value; 1 = vehicle-only enzyme signal, 0 = enzyme-free wells; activation factor at 10 µM; 330,000 compounds, 0.24% hits;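 active = activation factor of at least 2 at 20 µM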
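Assay system: mouse IAP enzyme; Reagent: CDP-Star chemiluminescent phosphatase substrate; Compound: DMSO-dissolved test compounds; Incubation: 30 min, room temperature; Technique: luminescence from enzymatic CDP-Star hydrolysis; Controls: DMSO-only wells and no-enzyme negative control.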
hIAP act conf: human IAP activation confirmation; shares compounds with hIAP act; purified IAP, CDP-Star luminescence, 30 min; stronger effect = lower value; activation (%Activity, negative = activation), % at 8.3 µM; 880 compounds, 10% hits; AID 434926;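 active = at least twofold enzyme activation in any of six single-dose repeats, which the averaged readout prints as negative percent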
An asterisk follows results filed as active.

`CC(=O)c1cccc(NC(=O)CN2CCc3cc4c(cc3C2)OCCCO4)c1` gave hIAP block 8.6, hIAP act 0.914, mIAP block 0.1 and mIAP act 0.999.
For O=C(CNC(=S)N(CCCN1CCOCC1)Cc1cccs1)NC1CC1 the results were hIAP block -20.0, hIAP act 1.2, mIAP block 17.2, bIAP inhibitor 4.8, bIAP act 1 and mIAP act 0.828.
Screening O=C(NC1CCN(C(=S)Nc2ccc(F)cc2)CC1)C1CCCCC1 returned hIAP block 5.2, hIAP act 0.948, mIAP block -3.9 and mIAP act 1.04.
Cc1cccc(CSc2[nH]c(=O)ncc2C)c1 was read as hIAP block -2.3, hIAP act 1.02, mIAP block 6.1 and mIAP act 0.939.
Screening O=C(NNC(=S)NC(=O)c1ccccc1)c1cccnc1 returned hIAP block -147.6, hIAP act 2.48*, mIAP block 17.4, mIAP act 0.826 and hIAP act conf -320.1*.
For O=C(NCCCc1ccccc1)c1ccc(CS(=O)Cc2ccc(Cl)cc2)o1 (centres undefined) the results were hIAP block 38.9*, hIAP act 0.611, mIAP block 5.9, mIAP act 0.941 and hIAP act conf -22.2.
For CCOc1ccccc1CN1CCC(n2nccc2NC(=O)CCc2ccccc2)CC1 the results were hIAP block -114.6, hIAP act 2.15*, mIAP block -35.9, mIAP act 1.36 and hIAP act conf 26.6.
O=C(CSc1nncs1)Nc1ccc2[nH]c(=O)[nH]c2c1 was read as hIAP block 5.8, hIAP act 0.942, mIAP block 11.4 and mIAP act 0.886.
O=C(Nc1ccc(Cl)cc1)c1nc[nH]c1C(=O)NCCCNC(=O)c1[nH]cnc1C(=O)Nc1ccc(Cl)cc1 was read as hIAP block -105.1, hIAP act 2.05*, mIAP block 15.3, mIAP act 0.847 and hIAP act conf 1.1.
For COc1cc2c(cc1NC(=O)COC(=O)CNS(=O)(=O)c1ccc(C)cc1)oc1ccccc12 the results were hIAP block 4.0, hIAP act 0.96, mIAP block -0.2, bIAP inhibitor -1.9, bIAP act 1 and mIAP act 1.
Screening Cc1cccc(-n2ncc3c(NNC(=O)c4ccco4)ncnc32)c1 returned hIAP block -246.8, hIAP act 3.47*, mIAP block 4.1, mIAP act 0.959 and hIAP act conf -74.5*.
COc1ccc(-c2[nH]ncc2-c2cnn(-c3ccccc3)c2)c(O)c1 was read as hIAP block -7.9, hIAP act 1.08, mIAP block -0.2, bIAP inhibitor -46.8, bIAP act 1.5 and mIAP act 1.
NC(=O)C1CCN(C(=O)c2cc(-c3ccc(Cl)s3)nc3ccccc23)CC1 was read as hIAP block 14.9, hIAP act 0.851, mIAP block 8.2 and mIAP act 0.918.
Screening CSCCC(NC(=O)c1ccccc1Cl)C(=O)NNC(=O)c1csc(N2CCOCC2)n1 (centres undefined) returned hIAP block -81.2, hIAP act 1.81, mIAP block -2.4 and mIAP act 1.02.
For CCc1occc(=O)c1Oc1cc(NN2CCCCC2)c([N+](=O)[O-])cc1[N+](=O)[O-] the results were hIAP block 42.5*, hIAP act 0.575, mIAP block 2.3, mIAP act 0.977 and hIAP act conf -42.2.
CN(C(=O)c1cc(COc2ccc(F)c(F)c2)on1)C1CCOC1 (centres undefined) was read as hIAP block -12.6, hIAP act 1.13, mIAP block -2.5 and mIAP act 1.02.
`CCN(Cc1ccccc1)c1ccc(N=Nc2nn(C)c(C)c2[N+](=O)[O-])cc1` gave hIAP block 34.8, hIAP act 0.652, mIAP block 34.0, bIAP inhibitor 5.5, bIAP act 0.9 and mIAP act 0.66.
Screening O=C(NNC(=O)c1ccccc1O)c1cc2ccccc2o1 returned hIAP block -137.2, hIAP act 2.37*, mIAP block 27.1, mIAP act 0.729 and hIAP act conf -41.2.
